From ChEMBL document CHEMBL1154081, “Synthesis of uracil nucleotide analogs with a modified, acyclic ribose moiety as P2Y(2) receptor antagonists” (Bioorg Med Chem, 2009)

What was measured:
Assay type in all cases: functional, cell-based
P2Y purinoceptor 2 [1] = target: T1, P2Y purinoceptor 2 (Mus musculus, UniProt P35383); assay: (§1) Antagonist activity at mouse P2Y2 receptor expressed in NG108-15 hybrid cells assessed as inhibition of 1 uM UTP-induced intracellular calcium release preincubated 30 mins before UTP challenge by fluorescence assay
Method in brief: (§2)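 Oregon Green-loaded NG108-15 cells in Krebs–HEPES pH 7.4, 17,000 cells/well, preincubated at 37 °C for at least 30 min with two concentrations of test compound. UTP agonist then injected, and the inhibition of the intracellular Ca2+ fluorescence rise was measured at 520 nm. Quadruplicate determinations.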

[2] = target: P2Y purinoceptor 2 (Mus musculus) (UniProt P35383); assay: as §1; method in brief: as §2
P2Y purinoceptor 2 [3] = target: T1, P2Y purinoceptor 2; assay: Antagonist activity at mouse P2Y2 receptor expressed in NG108-15 hybrid cells assessed as inhibition of 3 uM UTP-induced intracellular calcium release preincubated 30 mins before UTP challenge by fluorescence assay; method in brief: as §2
P2Y purinoceptor 2 [4] = target: T1, P2Y purinoceptor 2; assay: Agonist activity at mouse P2Y2 receptor expressed in NG108-15 hybrid cells assessed as increase in intracellular calcium release by fluorescence assay
Method in brief: (§3)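 NG108-15 cells (mouse neuroblastoma × rat glioma; endogenous P2Y2, no P2Y4) grown in DMEM with 10% FBS, penicillin/streptomycin and HAT. Cells loaded 1 h at 25 °C with shaking, with the Ca2+ fluorophore Oregon Green. Cells rinsed twice in Krebs–HEPES pH 7.4 and plated at 17,000 cells/well. Compound in buffer injected, then fluorescence read at 520 nm over 60 × 0.4 s. Quadruplicate points.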

[5] = target: P2Y purinoceptor 2 (Mus musculus) (UniProt P35383); assay: Agonist activity at mouse P2Y2 receptor expressed in NG108-15 hybrid cells assessed as increase in intracellular calcium release at 100 uM by fluorescence assay relative to UTP; method in brief: as §3

Chain of P2Y purinoceptor 2 (Mus musculus) (P35383 whole entry): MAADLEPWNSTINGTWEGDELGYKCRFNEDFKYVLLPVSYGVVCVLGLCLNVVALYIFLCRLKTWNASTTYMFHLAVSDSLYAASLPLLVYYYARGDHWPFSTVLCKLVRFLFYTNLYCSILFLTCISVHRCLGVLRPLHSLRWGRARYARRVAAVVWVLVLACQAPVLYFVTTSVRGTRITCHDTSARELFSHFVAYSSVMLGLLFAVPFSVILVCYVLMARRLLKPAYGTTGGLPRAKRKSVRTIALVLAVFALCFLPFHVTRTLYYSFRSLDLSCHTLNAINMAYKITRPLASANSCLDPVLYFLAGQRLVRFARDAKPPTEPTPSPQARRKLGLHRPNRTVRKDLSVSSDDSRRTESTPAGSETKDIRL
T1 sequence (P35383 whole entry): as above

Row | IC50 (P2Y purinoceptor 2 [1]) [µM] | inhibition [2] [%] | SMILES | further results
1 | 338 |  | O=c1ccn(COCCCOP(=O)(O)O)c(=O)[nH]1 | 
2 | 166 |  | O=c1ccn(CCCCCP(=O)(O)OP(=O)(O)OP(=O)(O)O)c(=O)[nH]1 | 
3 |  | 60 | O=c1ccn(CCOP(=O)(O)OP(=O)(O)OP(=O)(O)O)c(=O)[nH]1 | IC50 (P2Y purinoceptor 2 [1]; ng108-15): ≤ 500 µM
4 |  | 60 | O=c1ccn(CCCCOP(=O)(O)O)c(=O)[nH]1 | IC50 (P2Y purinoceptor 2 [1]; ng108-15): ≤ 500 µM
5 | > 500 | 22 | O=c1ccn(CCOP(=O)(O)O)c(=O)[nH]1 | 
6 | 500 | 50 | O=c1ccn(CCCCCOP(=O)(O)OP(=O)(O)OP(=O)(O)O)c(=O)[nH]1 | 
7 |  |  | O=c1ccn(CCCCOP(=O)(O)OP(=O)(O)OP(=O)(O)O)c(=O)[nH]1 | IC50 (P2Y purinoceptor 2 [3]): 596 µM
8 | > 500 | 16 | O=c1ccn(COCCOP(=O)(O)O)c(=O)[nH]1 | 
9 | 1.51 |  | O=c1ccn([C@@H]2O[C@H](COP(=O)(O)OP(=O)(O)OP(=O)(O)O)[C@@H](O)[C@H]2O)c(=O)[nH]1 [URIDINE TRIPHOSPHATE] | EC50 (P2Y purinoceptor 2 [4]): 1.26 µM; Activity [5]: 40%
10 | 92 |  | O=c1ccn(CCCCP(=O)(O)OP(=O)(O)OP(=O)(O)O)c(=O)[nH]1 | 
11 | > 500 | 16 | O=c1ccn(COCCOP(=O)(O)OP(=O)(O)OP(=O)(O)O)c(=O)[nH]1 | 
12 | 500 | 52 | O=c1ccn(CCCP(=O)(O)OP(=O)(O)OP(=O)(O)O)c(=O)[nH]1 | 
13 | 267 |  | O=c1ccn(CCCCCOP(=O)(O)O)c(=O)[nH]1 | 
14 | 264 |  | O=c1ccn(COCCCOP(=O)(O)OP(=O)(O)OP(=O)(O)O)c(=O)[nH]1 | 
15 | 500 | 55 | O=c1ccn(CCCCCP(=O)(O)OP(=O)(O)O)c(=O)[nH]1 | 
